Screens as filed in PubChem.
KCNQ1 inh: inhibitors of human KCNQ1 channel, primary screen, cell-based, thallium flux, high-throughput | CHO-K1 KCNQ1, FluxOR thallium flux fluorescence; active compounds read high | B-score at 10 µM | 310,000 tested, 1.3% active | Potassium voltage-gated channel subfamily KQT member 1 (Homo sapiens), P51787;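 active means compounds whose thallium flux B-score, printed positive for inhibition, exceeds three library SD while starting fluorescence stays within three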;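 further: channel opened by potassium depolarization with thallium stimulus after 20 min compound exposure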
Target sequence (P51787 whole entry, looked up): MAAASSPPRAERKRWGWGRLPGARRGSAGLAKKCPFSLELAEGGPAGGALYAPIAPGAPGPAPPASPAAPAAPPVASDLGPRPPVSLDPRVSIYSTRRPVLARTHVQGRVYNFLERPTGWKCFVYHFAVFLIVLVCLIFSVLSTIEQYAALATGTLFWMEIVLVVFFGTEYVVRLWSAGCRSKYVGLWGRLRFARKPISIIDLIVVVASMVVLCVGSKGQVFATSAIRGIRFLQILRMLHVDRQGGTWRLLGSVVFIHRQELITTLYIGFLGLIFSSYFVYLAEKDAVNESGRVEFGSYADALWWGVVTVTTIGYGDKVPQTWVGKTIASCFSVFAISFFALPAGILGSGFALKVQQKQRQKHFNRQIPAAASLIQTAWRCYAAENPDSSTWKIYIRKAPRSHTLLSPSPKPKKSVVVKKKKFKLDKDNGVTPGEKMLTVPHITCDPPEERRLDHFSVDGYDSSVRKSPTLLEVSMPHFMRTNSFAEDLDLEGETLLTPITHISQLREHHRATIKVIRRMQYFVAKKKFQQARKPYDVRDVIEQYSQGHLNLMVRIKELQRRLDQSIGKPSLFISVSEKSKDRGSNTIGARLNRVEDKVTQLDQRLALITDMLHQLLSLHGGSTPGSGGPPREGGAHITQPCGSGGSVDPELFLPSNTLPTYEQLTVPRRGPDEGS
KCNK9 inh: KCNK9 potassium channel inhibitors, primary screen, HEK293 cells, thallium flux | Potassium channel subfamily K member 9 (Homo sapiens), Q9NPC2 | FluxOR thallium flux fluorescence; active compounds read low | B-score at 10 µM | 310,000 tested, 1.2% active;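 active means ratio B-score over 3 SD below the library mean, with starting fluorescence within 5 SD of its mean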;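 further: negative B-score means less thallium flux so channel inhibition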
KCNQ1 pot: potentiators or activators of KCNQ1 channel, primary screen, cell-based, thallium flux, high-throughput | Potassium voltage-gated channel subfamily KQT member 1 (Homo sapiens), P51787 | CHO-K1 KCNQ1, thallium flux FluxOR fluorescence; active compounds read high | B-score at 10 µM | 310,000 tested, 0.35% active | AID 2648, 2010;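 active means fluorescence ratio B-score, a plate-corrected score, at least three library SD, with initial intensity B-score within 5 SD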
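Assay system: CHO-K1 cells stably expressing KCNQ1; Medium: assay buffer with matched DMSO; Also added: K+/Tl+ depolarizing stimulus; Dosing: single dose; Timing: dye 90 min, compound 20 min, room temperature; Measured by: kinetic FluxOR thallium fluorescence, 10-s 1-Hz baseline, 110-s post-stimulus read; Read-out: peak-minus-minimum fluorescence over initial fluorescence, negative-control normalized, B-scored.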
KCNK3 block: human KCNK3 channel inhibitors, primary screen, CHO cells, FluxOR thallium flux, B-score; B-score at 10 µM; FluxOR fluorescence; active compounds read low; 340,000 tested, 0.84% active; Potassium channel subfamily K member 3 (Homo sapiens), O14649;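 active means B-score under library mean minus 4 SD, starting fluorescence ratio at most library mean plus 5 SD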;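 further: more negative B-score means stronger inhibition of thallium flux through KCNK3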
Kir21 block: inhibitors of mouse Kir2.1 inward-rectifier potassium channel. Inward rectifier potassium channel 2 (Mus musculus), P35561. HEK293-Kir2.1, FluxOR thallium flux fluorescence; active compounds read low. B-score at 10 µM. 310,000 tested, 0.85% active. AID 1672, 2009;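 active means fluorescence ratio B-score at or below minus 3 SD of library scores, with starting-brightness B-score within 2 SD, cut at about -4.2 in these data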;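 further: channel flux triggered by added potassium and thallium sulfate stimulus; B-score of peak minus minimum fluorescence over baseline after thallium stimulus; more negative B-score means stronger Kir2.1 block with less thallium influx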
hERG rescue: hERG rescue from dofetilide block, primary screen, cell-based, CHO-hERG, FluxOR thallium flux, dofetilide IC70; Voltage-gated inwardly rectifying potassium channel KCNH2 (Homo sapiens), Q12809; dofetilide IC70 present; activation (rescue from dofetilide block), less the hit threshold, % at 10 µM; 310,000 tested, 0.51% active; AID 1511, 2009;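 active means activation above the mean of controls blocked by dofetilide plus 5 SD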;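 further: thallium influx through hERG after potassium depolarization seen as dye fluorescence rise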
KCNK9 block conf: KCNK9 potassium channel inhibitors, confirmation, HEK293 cells, thallium flux, duplicate. 4,900 tested, 43% active. AID 492992, 2010. shares compounds with KCNK9 inh. inhibition, % at 10 µM. FluxOR thallium flux fluorescence;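 active means thallium signal inhibited by more than 5 SD of the compound-free buffer control wells, on both duplicate plates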;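 further: 0% = assay buffer control wells without compound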
Kir21 sel: mouse Kir2.1 channel inhibition, confirmation, selectivity assay for KCNK9 modulator project, cell-based, HEK293, thallium flux. shares compounds with KCNK9 inh. Kir2.1 cells, FluxOR thallium flux fluorescence. inhibition, % at 10 µM. 4,900 tested, 4% active;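 active means thallium signal drop more than 5 SD beyond the mean of the no-compound control wells, seen in both duplicate plates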;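 further: signal is fluorescence rise after thallium addition divided by baseline fluorescence; plate controls were assay buffer only for no effect and full block by chlorpromazine control for full effect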
HEK293 Tl ctr: thallium flux in non-induced HEK293 cells, confirmation, counter-screen for KCNK9 inhibitor project, cell-based, second counter screen, non-induced KCNK9-HEK293 | 4,900 tested, 40% active | inhibition, % at 10 µM | AID 492997, 2010 | shares compounds with KCNK9 inh | FluxOR thallium flux;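 active means thallium signal drop beyond 5 SD of the untreated control mean, on both duplicate plates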;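 further: plate controls were buffer only IC0 wells for no effect and SID17386958 at its maximal inhibitory level for full effect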
Starred values were filed as active, the others as inactive; i = inactive; nt = no result given. Only some compounds are listed: those with a hit (about 3.7% of all), similar ones and a draw of the others.

SMILES	KCNQ1 inh	KCNK9 inh	KCNQ1 pot	KCNK3 block	Kir21 block	hERG rescue	KCNK9 block conf	Kir21 sel	HEK293 Tl ctr
Cc1cc(C)c(NC(=O)CN(C)C(=O)C2CC(=O)N(c3cccc4ccccc34)C2)c(C)c1 (stereo not drawn)	nt	nt	nt	i	nt	nt	nt	nt	nt
COc1ccc(NC(=O)N(C)C[C@H]2Oc3c(NC(=O)Cc4ccccc4)cccc3C(=O)N([C@H](C)CO)C[C@@H]2C)cc1	nt	nt	nt	i	nt	nt	nt	nt	nt
Cc1cc(C)c(C)c(S(=O)(=O)NCC(=O)NCC2CCCCC2)c1C	i	-12*	i	i	-2.5	-4	34%*	i	26%*
COc1cc(OC)c(C2CC(=O)N3CN(c4ccccc4)CSC3=C2C#N)cc1OC (stereo not drawn)	i	i	i	i	-0.64	-9	nt	nt	nt
Cc1cc(S(=O)(=O)N2CCN(Cc3ccccc3)CC2)c(C)s1	i	i	i	i	-2.1	-9	i	i	i
O=C(Nc1cccc(OCC(=O)N2CCOCC2)c1)c1cccc([N+](=O)[O-])c1	i	i	i	i	-2.6	-11	nt	nt	nt
COc1ccc(Nc2cc(C)nc3ccccc23)cc1	i	i	i	i	-4	-8	nt	nt	nt
CCC(c1nnnn1C(C)(C)C)N(Cc1ccco1)Cc1cc2cccc(C)c2[nH]c1=O (stereo not drawn)	i	i	i	i	-0.39	-5	nt	nt	nt
CCn1nc(NS(=O)(=O)c2ccccc2[N+](=O)[O-])c2cc3cccc(C)c3nc21	i	i	i	i	2.1	-17	nt	nt	nt
CC(C)CCN(C(=O)CCCSc1nc2ccccc2[nH]1)c1c(N)n(Cc2ccccc2)c(=O)[nH]c1=O	i	i	i	i	1.3	-11	nt	nt	nt
Cc1cc(C)cc(CC(Cc2nc3ccccc3[nH]2)c2nc3ccccc3[nH]2)c1 (stereo not drawn)	12*	-8.1*	i	i	-0.61	-8	29%*	i	37%*
CCOC(=O)C(Oc1ccc2c(-c3ccc(OC)cc3)cc(=O)oc2c1C)c1ccccc1 (stereo not drawn)	i	-11*	i	i	1.4	-5	50%*	i	32%*
CCOC(=O)C1=C(N)Oc2cc(O)ccc2C1c1ccc(Br)cc1 (stereo not drawn)	i	i	i	i	-2.8	-1	nt	nt	nt
Cc1ccc(C#N)c(SCc2cccc(Br)c2)n1	i	-12*	i	i	0.53	-4	42%*	i	48%*
COc1ccc(S(=O)(=O)Nc2ccccn2)cc1C(=O)Nc1ccccc1	i	i	i	i	0.42	-5	nt	nt	nt
O=C(Cc1ccccc1Cl)Nc1cc(S(=O)(=O)N2CCOCC2)ccc1N1CCOCC1	nt	nt	nt	i	nt	nt	nt	nt	nt
Cc1ccc2[nH]c(=O)c(C(c3nnnn3C3CCCC3)N(Cc3cccnc3)Cc3ccco3)cc2c1 (stereo not drawn)	i	i	i	i	-1.1	-10	nt	nt	nt
Cc1ccc(O)c(CNc2cccc3cccnc23)c1	i	-9.7*	i	i	0.35	-17	60%*	i	36%*
Cc1ccc(C)c(NS(=O)(=O)c2cc(C(=O)Nc3ccccc3-c3ccccc3)ccc2Cl)c1	i	-13*	i	i	-0.03	-2	39%*	i	32%*
COc1cccc(-c2nnc(SCC(=O)NC3CCS(=O)(=O)C3)n2C)c1 (stereo not drawn)	nt	nt	nt	i	nt	nt	nt	nt	nt
CCN(C(=O)C1CCN(c2nc(-c3ccc(OC)cc3)no2)CC1)c1ccccc1	i	i	i	i	0.09	-19	nt	nt	nt
CCCCCOC(=O)c1ccc(OC(=O)c2cncc(Br)c2)cc1	i	i	i	i	-0.42	-3	nt	nt	nt
CC(=O)c1cccc(NC(=S)NC(=O)c2cccc(C)c2)c1	i	i	i	i	0.69	-8	nt	nt	nt
O=C(Nc1ccccc1F)C(=O)Nc1cccc2ccccc12	i	i	i	i	0.14	-2	nt	nt	nt
Cc1ccc(C)c(N2CCN(C(=O)c3cc4c(C)nc5ccccc5c4o3)CC2)c1	i	-8.8*	i	i	-1	-4	35%*	i	i
SMILES	KCNQ1 inh	KCNK9 inh	KCNQ1 pot	KCNK3 block	Kir21 block	hERG rescue	KCNK9 block conf	Kir21 sel	HEK293 Tl ctr
O=C(O)CCn1c(-c2ccccn2)nc2ccccc21	i	i	i	i	-0.02	-1	nt	nt	nt
O=C(COC(=O)c1ccccc1SCC(=O)N1CCCC1)Nc1ccccc1C(F)(F)F	i	i	i	i	-0.12	-8	nt	nt	nt
CCCCCCSc1cccc(-c2nc3ccc(Cl)cn3c2NCCCC)c1	nt	nt	nt	i	nt	nt	nt	nt	nt
N#C/C(=C/c1ccc(CNC(=O)C(=O)Nc2cc(Cl)cc(Cl)c2)o1)C(=O)NCc1cccnc1	i	-10*	i	i	0.16	-8	i	i	i
CC(C)c1cccc(C(C)C)c1NC(=O)COC(=O)C1=COCCO1	i	i	i	i	0.89	-5	nt	nt	nt
CCNc1c(NS(=O)(=O)c2ccc(Cl)s2)c(=O)oc2ccccc12	i	i	i	i	1.3	-9	nt	nt	nt
CCc1ccc(CN2CCC(n3nccc3NC(=O)C3CCCC3)CC2)cc1	i	i	i	i	-0.61	-14	nt	nt	nt
Fc1ccccc1OCCCCSc1ncccn1	i	i	i	i	1.2	-14	nt	nt	nt
Cc1cc(C)nc(SCCCNCc2c(F)cccc2Cl)n1	i	i	i	i	-2.1	-8	nt	nt	nt
COc1ccc(CN2CCC(CO)(Cc3ccccc3C(F)(F)F)CC2)c(F)c1	i	i	i	i	-0.58	-15	i	i	i
Cc1cc(OCC(=O)N(C(C)C)C(C)C)ccc1Cl	i	i	i	i	1	5.0*	i	i	i
